ChEMBL document CHEMBL4406880, “Design, synthesis, and bioactivity of dihydropyrimidine derivatives as kinesin spindle protein inhibitors” (Bioorg Med Chem, 2019)

Assays:
Format in all cases: functional
[1] = tested on: CAKI-1; test: Growth inhibition of human Caki1 cells assessed as cell viability at 0.001 uM incubated for 48 hrs by sulforhodamine B assay relative to control; conditions: CAKI-1, 48 h, read-out: Activity
[2] = tested on: HCT-15; test: Growth inhibition of human HCT15 cells incubated for 48 hrs by sulforhodamine B assay; conditions: HCT-15, 48 h
Summary of the method: (§1)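 NCI-60 five-dose mode: five tenfold dilutions (0.01, 0.1, 1, 10, 100 µM) are applied for 48 h to cells in RPMI 1640 with 5% FBS at 37 °C. Endpoint is TCA fixation with sulforhodamine B read at 515 nm. % growth comes from the 0 h and control absorbances. GI50 is the concentration giving a 50% reduction in net cell growth.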

[3] = tested on: U-251; test: Growth inhibition of human U251 cells assessed as cell viability at 0.001 uM incubated for 48 hrs by sulforhodamine B assay relative to control; conditions: U-251, 48 h, read-out: Activity
[4] = tested on: CCRF-CEM; test: Growth inhibition of human CCRF-CEM cells assessed as cell viability at 100 uM incubated for 48 hrs by sulforhodamine B assay; conditions: read-out: Activity
[5] = tested on: SNB-75; test: Cell cycle arrest in human SNB75 cells assessed as accumulation in preG1 phase at 2 uM incubated for 24 hrs by propidium iodide based flow cytometry (reference value: 1.85 %)
Summary of the method: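 SNB-75 cells were exposed to 2 µM for 24 h at 37 °C, 5% CO2, then washed with PBS and fixed in 70% ethanol on ice for 15 min. They were stained 1 h at room temperature with 50 µg/mL propidium iodide, 0.1 mg/mL RNase A and 0.05% Triton X-100. DNA content was read by flow cytometry to give the % of cells in pre-G1, G0/G1, S and G2/M.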

[6] = tested on: OVCAR-8; test: Growth inhibition of human OVCAR8 cells assessed as cell viability at 100 uM incubated for 48 hrs by sulforhodamine B assay; conditions: OVCAR-8, 48 h, read-out: Activity
[7] = tested on: UACC-62; test: Growth inhibition of human UACC62 cells assessed as cell viability at 1 uM incubated for 48 hrs by sulforhodamine B assay; conditions: UACC-62, 48 h, read-out: Activity
[8] = tested on: ACHN; test: Growth inhibition of human ACHN cells assessed as cell viability at 1 uM incubated for 48 hrs by sulforhodamine B assay; conditions: read-out: Activity; summary of the method: as §1
[9] = tested on: OVCAR-5; test: Growth inhibition of human OVCAR5 cells assessed as cell viability at 0.1 uM incubated for 48 hrs by sulforhodamine B assay; conditions: OVCAR-5, 48 h, read-out: Activity
[10] = tested on: SK-MEL-5; test: Growth inhibition of human SK-MEL-5 cells incubated for 48 hrs by sulforhodamine B assay; conditions: SK-MEL-5, 48 h
Summary of the method: (§2)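 NCI-60 five-dose SRB assay. Cells were exposed for 48 h to tenfold dilutions of 0.01, 0.1, 1, 10 and 100 µM, in RPMI 1640 with 5% FBS. Plates fixed with TCA at the time of drug addition served as the time-zero reference. GI50 is the concentration giving a 50% reduction in net growth. TGI is total growth inhibition. LC50 is a net 50% loss of the initial cells.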

[11] = tested on: RXF 393; test: Growth inhibition of human RXF393 cells incubated for 48 hrs by sulforhodamine B assay; conditions: RXF 393, 48 h; summary of the method: as §2
[12] = tested on: CAKI-1; test: Growth inhibition of human Caki1 cells assessed as cell viability at 0.1 uM incubated for 48 hrs by sulforhodamine B assay; conditions: CAKI-1, 48 h, read-out: Activity
[13] = tested on: SN12C; test: Growth inhibition of human SN12C cells assessed as cell viability at 100 uM incubated for 48 hrs by sulforhodamine B assay; conditions: read-out: Activity
[14] = tested on: SR; test: Growth inhibition of human SR cells assessed as cell viability at 0.001 uM incubated for 48 hrs by sulforhodamine B assay relative to control; conditions: read-out: Activity
[15] = tested on: Hs-578T; test: Growth inhibition of human Hs 578T cells incubated for 48 hrs by sulforhodamine B assay
Summary of the method: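 NCI-60 five-dose SRB assay in RPMI 1640 with 5% FBS, 37 °C, 5% CO2. Compound given at five tenfold dilutions, 0.01–100 µM, for 48 h. Adherent cells fixed with TCA, suspension cells with 16% final TCA. Bound SRB read at 515 nm and growth calculated against time-zero and untreated controls. GI50 taken from dose–response curves as the concentration giving a 50% decrease in net cell growth.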

[16] = tested on: NCI-H522; test: Growth inhibition of human NCI-H522 cells assessed as cell viability at 0.001 uM incubated for 48 hrs by sulforhodamine B assay relative to control; conditions: NCI-H522, 48 h, read-out: Activity
[17] = tested on: LOX IMVI; test: Growth inhibition of human LOXIMVI cells assessed as cell viability at 0.001 uM incubated for 48 hrs by sulforhodamine B assay relative to control; conditions: read-out: Activity
[18] = tested on: A549; test: Growth inhibition of human A549/ATCC cells assessed as cell viability at 100 uM incubated for 48 hrs by sulforhodamine B assay; conditions: A549, 48 h, read-out: Activity; summary of the method: as §1
[19] = tested on: SK-OV-3; test: Growth inhibition of human SKOV3 cells incubated for 48 hrs by sulforhodamine B assay; conditions: SK-OV-3, 48 h; summary of the method: as §2
[20] = tested on: MDA-MB-468; test: Growth inhibition of human MDA-MB-468 cells assessed as cell viability at 0.1 uM incubated for 48 hrs by sulforhodamine B assay; conditions: MDA-MB-468, 48 h, read-out: Activity
[21] = tested on: Hs-578T; test: Growth inhibition of human Hs 578T cells assessed as cell viability at 0.1 uM incubated for 48 hrs by sulforhodamine B assay; conditions: read-out: Activity
[22] = tested on: HCT-15; test: Growth inhibition of human HCT15 cells assessed as cell viability at 0.1 uM incubated for 48 hrs by sulforhodamine B assay; conditions: HCT-15, 48 h, read-out: Activity
[23] = tested on: SNB-75; test: Growth inhibition of human SNB75 cells assessed as cell viability at 0.001 uM incubated for 48 hrs by sulforhodamine B assay relative to control; conditions: SNB-75, 48 h, read-out: Activity
[24] = read-out: LC50 (the source's name)
[25] = read-out: pLC50 (the source's name) (converted)

CC1=C(C(=O)OCc2ccccc2)C(c2ccc3c(c2)OCO3)n2c(nc3ccccc32)N1 (racemic)
viability at 0.001 µM [1]: 83%
GI50 ([2]; read-out: GI50): 0.37 µM
LC50 (concentration causing 50% net cell kill) ([2]; read-out: LC50): > 100 µM
TGI ([2]; read-out: TGI): > 100 µM
GI50 ([2]; read-out: pGI50 (converted)): 0.372 µM
LC50 (concentration causing 50% net cell kill) ([2]; read-out: pLC50 (converted)): > 100 µM
TGI ([2]; read-out: pTGI): > 100 µM
viability at 0.001 µM [3]: 94%
viability at 100 µM [4]: 18%
Activity [5]: 24.82%
viability at 100 µM [6]: 14%
viability at 1 µM [7]: 29%
viability at 1 µM [8]: 39%
viability at 0.1 µM [9]: 100%
GI50 ([10]; read-out: GI50): 0.54 µM
CC50 [10, 24]: > 100 µM
TGI ([10]; read-out: TGI): > 100 µM
GI50 ([10]; read-out: pGI50 (converted)): 0.537 µM
CC50 [10, 25]: > 100 µM
TGI ([10]; read-out: pTGI): > 100 µM
GI50 ([11]; read-out: GI50): 0.31 µM
CC50 [11, 24]: > 100 µM
TGI ([11]; read-out: TGI): > 100 µM
GI50 ([11]; read-out: pGI50 (converted)): 0.302 µM
CC50 [11, 25]: > 100 µM
TGI ([11]; read-out: pTGI): > 100 µM
viability at 0.1 µM [12]: 74%
viability at 100 µM [13]: 25%
viability at 0.001 µM [14]: 84%
GI50 ([15]; read-out: GI50): 0.28 µM
CC50 [15, 24]: > 100 µM
TGI ([15]; read-out: TGI): 23.8 µM
GI50 ([15]; read-out: pGI50 (converted)): 0.282 µM
CC50 [15, 25]: > 100 µM
TGI ([15]; read-out: pTGI (converted)): 24 µM
viability at 0.001 µM [16]: 78%
viability at 0.001 µM [17]: 93%
viability at 100 µM [18]: 10%
GI50 ([19]; read-out: GI50): 0.47 µM
CC50 [19, 24]: > 100 µM
TGI ([19]; read-out: TGI): > 100 µM
GI50 ([19]; read-out: pGI50 (converted)): 0.468 µM
CC50 [19, 25]: > 100 µM
TGI ([19]; read-out: pTGI): > 100 µM
viability at 0.1 µM [20]: 94%
viability at 0.1 µM [21]: 88%
viability at 0.1 µM [22]: 84%
viability at 0.001 µM [23]: 61%
